Reference: BindingDB's records for doi:10.1021/jm00017a020 (Sandoz Pharma, 1995)

Target: T1, Interleukin-2 (Mus musculus, UniProt P04351)
T1 sequence (P04351 whole entry): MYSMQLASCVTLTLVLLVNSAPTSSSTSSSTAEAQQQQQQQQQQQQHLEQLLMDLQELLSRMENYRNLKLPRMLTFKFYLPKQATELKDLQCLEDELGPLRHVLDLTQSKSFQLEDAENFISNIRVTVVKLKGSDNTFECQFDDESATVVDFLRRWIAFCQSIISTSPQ
Test: The compound was evaluated in vitro for the immunosuppressive activity in interleukin-2 by interleukin-2 reporter gene assay (IL2-RGA)
Summary of the method: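 Cellular immunosuppression read in the mouse mixed lymphocyte reaction or the interleukin-2 reporter gene assay. The IC50 in nM is the mean of three independent experiments.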

C/C=C/C[C@@H](C)[C@@H](O)[C@H]1C(=O)N[C@@H](CCC)C(=O)N(C)CC(=O)N(C)[C@@H](CC(C)C)C(=O)N[C@@H](C(C)C)C(=O)N(C)[C@@H](CC(C)C)C(=O)N[C@@H](C)C(=O)N[C@H](C)C(=O)N(C)[C@@H](CC(C)C)C(=O)N(C)[C@@H](CC(C)C)C(=O)N(C)[C@@H](C(C)C)C(=O)N1C [GECLOSPORIN]
IC50: 13 nM

C/C=C/C[C@@H](C)[C@@H](O)[C@@H]1C(=O)N[C@H](CCCO)C(=O)N(C)CC(=O)N(C)[C@H](CC(C)C)C(=O)N[C@H](C(C)C)C(=O)N(C)[C@H](CC(C)C)C(=O)N[C@H](C)C(=O)N[C@@H](C)C(=O)N(C)[C@H](CC(C)C)C(=O)N(C)[C@H](CC(C)C)C(=O)N(C)[C@H](C(C)C)C(=O)N1C [33-(1-Hydroxy-2-methyl-hex-4-enyl)-30-(3-hydroxy-propyl)-6,9,18,24-tetraisobutyl-3,21-diisopropyl-1,4,7,10,12,15,19,25,28-nonamethyl-1,4,7,10,13,16,19,22,25,28,31undecaaza-cyclotritriacontan-2,5,8,11,14,17,20,23,26,29,32-undecaone]
IC50: 70 nM
